Experimental data from ChEMBL document CHEMBL4346701, “Synthesis and biological evaluation of tryptophan-derived rhodanine derivatives as PTP1B inhibitors and anti-bacterial agents” (Eur J Med Chem, 2019).
Values after ≈ are worked out from the molar mass of the structure shown.

Assays:
[1] = target: T1, Tyrosine-protein phosphatase non-receptor type 1 (Homo sapiens, UniProt P18031); test: Inhibition of human recombinant GST-tagged PTP1B expressed in Escherichia coli BL21 (DE3) using pNPP as substrate measured for 2 mins by colorimetric analysis
T1 sequence (P18031 whole entry): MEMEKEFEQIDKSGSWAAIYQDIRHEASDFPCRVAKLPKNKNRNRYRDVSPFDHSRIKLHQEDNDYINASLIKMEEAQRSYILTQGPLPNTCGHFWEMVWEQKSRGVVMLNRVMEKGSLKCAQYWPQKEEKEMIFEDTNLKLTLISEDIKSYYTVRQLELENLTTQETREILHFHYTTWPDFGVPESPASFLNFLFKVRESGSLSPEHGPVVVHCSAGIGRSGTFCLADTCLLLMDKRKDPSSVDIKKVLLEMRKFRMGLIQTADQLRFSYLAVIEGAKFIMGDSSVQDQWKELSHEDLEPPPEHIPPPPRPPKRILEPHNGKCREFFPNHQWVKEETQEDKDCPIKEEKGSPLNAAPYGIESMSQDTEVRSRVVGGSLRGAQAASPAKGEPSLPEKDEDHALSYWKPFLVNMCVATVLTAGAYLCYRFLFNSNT

[2] = system: Staphylococcus aureus; test: Antibacterial activity against Staphylococcus aureus RN4220 assessed as reduction in bacterial cell growth incubated for 24 hrs by ELISA; type: functional; details: RN4220, 24 h
Procedure, shortened: (§1)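 MICs determined by serial dilution in 96-well microtiter plates. The strain panel included Gram-positive S. aureus strains and multidrug-resistant clinical isolates. Gatifloxacin, moxifloxacin, norfloxacin and oxacillin served as antibacterial positive controls.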

[3] = system: Staphylococcus aureus; test: Antibacterial activity against Staphylococcus aureus KCTC209 assessed as reduction in bacterial cell growth incubated for 24 hrs by ELISA; type: functional; details: KCTC209, 24 h; procedure, shortened: as §1
[4] = system: Staphylococcus aureus; test: Antibacterial activity against Staphylococcus aureus KCTC503 assessed as reduction in bacterial cell growth incubated for 24 hrs by ELISA; type: functional; details: KCTC503, 24 h; procedure, shortened: as §1
[5] = system: Streptococcus mutans; test: Antibacterial activity against Streptococcus mutans KCTC3289 assessed as reduction in bacterial cell growth incubated for 24 hrs by ELISA; type: functional; details: KCTC3289, 24 h
Procedure, shortened: (§2)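 MIC determined by serial dilution in 96-well microtiter plates. Strains used were E. coli 1924 and P. aeruginosa 2742 (Gram-negative), S. mutans 3289 (Gram-positive) and the fungus C. albicans 7535. Gatifloxacin, moxifloxacin, norfloxacin and oxacillin served as antibacterial reference agents, and fluconazole as the antifungal reference.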

[6] = system: Escherichia coli; test: Antibacterial activity against Escherichia coli 1924 assessed as reduction in bacterial cell growth incubated for 24 hrs by ELISA; type: functional; details: Escherichia coli, 1924, 24 h; procedure, shortened: as §2
[7] = system: Pseudomonas aeruginosa; test: Antibacterial activity against Pseudomonas aeruginosa 2742 assessed as reduction in bacterial cell growth incubated for 24 hrs by ELISA; type: functional; details: Pseudomonas aeruginosa, 2742, 24 h; procedure, shortened: as §2
[8] = system: Candida albicans; test: Antifungal activity against Candida albicans 7535 assessed as reduction in bacterial cell growth incubated for 24 hrs by ELISA; type: functional; details: Candida albicans, 7535, 24 h; procedure, shortened: as §2
[9] = system: Staphylococcus aureus; test: Antibacterial activity against Methicillin-resistant Staphylococcus aureus CCARM 3167 assessed as reduction in bacterial cell growth incubated for 24 hrs by ELISA; type: functional; details: CCARM 3167, 24 h; procedure, shortened: as §1
[10] = system: Staphylococcus aureus; test: Antibacterial activity against Methicillin-resistant Staphylococcus aureus CCARM 3506 assessed as reduction in bacterial cell growth incubated for 24 hrs by ELISA; type: functional; details: CCARM 3506, 24 h; procedure, shortened: as §1
[11] = system: Staphylococcus aureus; test: Antibacterial activity against Quinolone-resistant Staphylococcus aureus CCARM 3505 assessed as reduction in bacterial cell growth incubated for 24 hrs by ELISA; type: functional; details: CCARM 3505, 24 h; procedure, shortened: as §1
[12] = system: Staphylococcus aureus; test: Antibacterial activity against Quinolone-resistant Staphylococcus aureus CCARM 3519 assessed as reduction in bacterial cell growth incubated for 24 hrs by ELISA; type: functional; details: CCARM 3519, 24 h; procedure, shortened: as §1
[13] = system: Staphylococcus aureus; test: Potency index, ratio of MIC of gatifloxacin to MIC of compound for antibacterial activity against Staphylococcus aureus KCTC503 assessed as reduction in bacterial cell growth incubated for 24 hrs by ELISA; type: functional
[14] = system: Escherichia coli; test: Potency index, ratio of MIC of gatifloxacin to MIC of compound for antibacterial activity against Escherichia coli 1924 assessed as reduction in bacterial cell growth incubated for 24 hrs by ELISA; type: functional
[15] = system: Escherichia coli; test: Potency index, ratio of MIC of moxifloxacin to MIC of compound for antibacterial activity against Escherichia coli 1924 assessed as reduction in bacterial cell growth incubated for 24 hrs by ELISA; type: functional
[16] = system: Staphylococcus aureus; test: Potency index, ratio of MIC of norfloxacin to MIC of compound for antibacterial activity against Methicillin-resistant Staphylococcus aureus CCARM 3167 assessed as reduction in bacterial cell growth incubated for 24 hrs by ELISA; type: functional
[17] = system: Staphylococcus aureus; test: Potency index, ratio of MIC of norfloxacin to MIC of compound for antibacterial activity against Methicillin-resistant Staphylococcus aureus CCARM 3506 assessed as reduction in bacterial cell growth incubated for 24 hrs by ELISA; type: functional
[18] = system: Staphylococcus aureus; test: Potency index, ratio of MIC of oxacillin to MIC of compound for antibacterial activity against Methicillin-resistant Staphylococcus aureus CCARM 3167 assessed as reduction in bacterial cell growth incubated for 24 hrs by ELISA; type: functional
[19] = system: Staphylococcus aureus; test: Potency index, ratio of MIC of oxacillin to MIC of compound for antibacterial activity against Methicillin-resistant Staphylococcus aureus CCARM 3506 assessed as reduction in bacterial cell growth incubated for 24 hrs by ELISA; type: functional
[20] = target: T2, Tyrosine-protein phosphatase non-receptor type 2 (Homo sapiens, UniProt P17706); test: Inhibition of human recombinant GST-tagged TCPTP (catalytic domain […] residues) expressed in Escherichia coli BL21 (DE3) using pNPP as substrate measured for 2 mins by colorimetric analysis
T2 sequence (P17706 whole entry): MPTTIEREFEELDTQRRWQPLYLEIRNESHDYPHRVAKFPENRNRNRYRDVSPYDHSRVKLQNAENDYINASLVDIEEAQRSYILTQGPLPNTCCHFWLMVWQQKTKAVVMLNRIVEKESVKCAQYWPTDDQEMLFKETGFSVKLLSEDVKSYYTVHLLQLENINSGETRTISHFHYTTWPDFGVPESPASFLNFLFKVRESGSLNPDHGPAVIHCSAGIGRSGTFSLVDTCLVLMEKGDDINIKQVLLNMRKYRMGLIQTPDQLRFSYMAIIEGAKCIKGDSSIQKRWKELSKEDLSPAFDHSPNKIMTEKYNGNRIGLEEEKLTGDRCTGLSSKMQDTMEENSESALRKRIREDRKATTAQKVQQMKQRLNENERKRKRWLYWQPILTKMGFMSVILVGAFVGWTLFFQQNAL

[21] = target: T3, M-phase inducer phosphatase 2 (Homo sapiens, UniProt P30305); test: Inhibition of human recombinant GST-tagged CDC25B expressed in Escherichia coli BL21 (DE3) using pNPP as substrate measured for 2 mins by colorimetric analysis
T3 sequence (P30305 whole entry): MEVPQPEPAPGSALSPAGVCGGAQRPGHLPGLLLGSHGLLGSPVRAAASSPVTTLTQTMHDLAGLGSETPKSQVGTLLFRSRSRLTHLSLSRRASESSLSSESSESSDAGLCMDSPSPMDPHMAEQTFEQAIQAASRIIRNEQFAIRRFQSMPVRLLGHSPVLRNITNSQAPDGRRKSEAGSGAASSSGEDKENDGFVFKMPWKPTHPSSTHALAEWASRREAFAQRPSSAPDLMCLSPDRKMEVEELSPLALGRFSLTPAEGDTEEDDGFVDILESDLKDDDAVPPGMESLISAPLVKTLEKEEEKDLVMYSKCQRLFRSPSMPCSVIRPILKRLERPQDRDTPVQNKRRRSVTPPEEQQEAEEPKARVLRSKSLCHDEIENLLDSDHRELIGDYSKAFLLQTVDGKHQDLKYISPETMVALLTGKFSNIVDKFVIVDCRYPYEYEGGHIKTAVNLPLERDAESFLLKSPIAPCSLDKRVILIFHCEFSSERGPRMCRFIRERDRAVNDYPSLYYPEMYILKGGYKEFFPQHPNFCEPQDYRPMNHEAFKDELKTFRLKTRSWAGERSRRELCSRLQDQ
Procedure, shortened: (§3)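 pNPP hydrolysis assay. IC50 was derived by regression analysis and given as mean ± SD of three replications.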

[22] = target: Tyrosine-protein phosphatase non-receptor type 6 (Homo sapiens, UniProt P29350); test: Inhibition of human recombinant GST-tagged SHP1 (catalytic domain 244 to 570 residues) expressed in Escherichia coli BL21 (DE3) using pNPP as substrate measured for 2 mins by colorimetric analysis; procedure, shortened: as §3
[23] = target: T4, Tyrosine-protein phosphatase non-receptor type 11 (Homo sapiens, UniProt Q06124); test: Inhibition of human recombinant GST-tagged SHP2 (catalytic domain […] residues) expressed in Escherichia coli BL21 (DE3) using pNPP as substrate measured for 2 mins by colorimetric analysis; procedure, shortened: as §3
T4 sequence (Q06124 whole entry): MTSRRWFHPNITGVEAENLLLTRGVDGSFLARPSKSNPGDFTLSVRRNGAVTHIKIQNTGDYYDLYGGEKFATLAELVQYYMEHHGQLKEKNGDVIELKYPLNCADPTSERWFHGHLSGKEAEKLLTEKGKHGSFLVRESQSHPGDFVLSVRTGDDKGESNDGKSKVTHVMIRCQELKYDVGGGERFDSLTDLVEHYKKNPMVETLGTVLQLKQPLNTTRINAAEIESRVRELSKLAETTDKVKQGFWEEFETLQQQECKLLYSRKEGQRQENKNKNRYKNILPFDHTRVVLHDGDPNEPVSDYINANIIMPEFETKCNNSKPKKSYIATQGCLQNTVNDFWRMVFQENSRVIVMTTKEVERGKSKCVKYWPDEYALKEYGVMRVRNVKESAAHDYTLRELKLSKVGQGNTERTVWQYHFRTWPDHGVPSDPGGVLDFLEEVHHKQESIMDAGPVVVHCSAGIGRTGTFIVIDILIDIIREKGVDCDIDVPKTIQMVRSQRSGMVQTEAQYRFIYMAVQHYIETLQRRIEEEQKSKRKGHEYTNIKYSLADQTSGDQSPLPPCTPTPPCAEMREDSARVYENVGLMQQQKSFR

Sequence of Tyrosine-protein phosphatase non-receptor type 6 (P29350 whole entry, the tested form may be a part): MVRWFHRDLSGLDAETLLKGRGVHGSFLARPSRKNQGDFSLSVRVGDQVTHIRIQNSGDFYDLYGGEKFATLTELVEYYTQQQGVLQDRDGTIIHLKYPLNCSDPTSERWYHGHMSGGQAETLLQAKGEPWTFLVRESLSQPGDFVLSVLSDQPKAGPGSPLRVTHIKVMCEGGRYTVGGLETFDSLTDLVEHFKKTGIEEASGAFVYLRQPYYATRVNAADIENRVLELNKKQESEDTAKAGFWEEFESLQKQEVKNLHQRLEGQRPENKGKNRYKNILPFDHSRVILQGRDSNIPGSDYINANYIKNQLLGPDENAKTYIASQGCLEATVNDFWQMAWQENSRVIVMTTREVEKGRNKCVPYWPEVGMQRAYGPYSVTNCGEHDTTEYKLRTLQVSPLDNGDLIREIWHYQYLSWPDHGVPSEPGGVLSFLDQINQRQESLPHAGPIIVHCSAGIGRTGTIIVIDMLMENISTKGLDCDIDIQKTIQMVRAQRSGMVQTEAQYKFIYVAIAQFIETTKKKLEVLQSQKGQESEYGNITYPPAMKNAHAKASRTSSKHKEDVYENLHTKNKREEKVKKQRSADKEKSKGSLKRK

Compound	IC50 [1]	MIC [2]	MIC [3]	MIC [4]	MIC [5]	MIC [6]	MIC [7]	MIC [8]	MIC [9]	MIC [10]	MIC [11]	MIC [12]	Ratio [13]	Ratio [16]	Ratio [17]	Ratio [18]	Ratio [19]	also measured
O=C(O)C(Cc1c[nH]c2ccccc12)N1C(=O)/C(=C/c2ccc(OCc3ccc(Br)cc3)cc2)SC1=S (stereo not drawn)	2.6 µM	1 µg/mL (≈ 1.68 µM)	4 µg/mL (≈ 6.74 µM)	2 µg/mL (≈ 3.37 µM)	1 µg/mL (≈ 1.68 µM)	1 µg/mL (≈ 1.68 µM)	> 64 µg/mL	> 64 µg/mL	2 µg/mL (≈ 3.37 µM)	2 µg/mL (≈ 3.37 µM)	2 µg/mL (≈ 3.37 µM)	2 µg/mL (≈ 3.37 µM)	2	4	4	64	64	Ratio [14]: 2; Ratio [15]: 2
O=C(O)C(Cc1c[nH]c2ccccc12)N1C(=O)/C(=C/c2cccc(OCc3ccc(Cl)cc3)c2)SC1=S (stereo not drawn)	5.76 µM	2 µg/mL (≈ 3.64 µM)	2 µg/mL (≈ 3.64 µM)	2 µg/mL (≈ 3.64 µM)	2 µg/mL (≈ 3.64 µM)	2 µg/mL (≈ 3.64 µM)	> 64 µg/mL	> 64 µg/mL	2 µg/mL (≈ 3.64 µM)	4 µg/mL (≈ 7.29 µM)	2 µg/mL (≈ 3.64 µM)	4 µg/mL (≈ 7.29 µM)	2					
O=C(O)C(Cc1c[nH]c2ccccc12)N1C(=O)/C(=C/c2ccc3cc(OCc4ccc(F)cc4)ccc3c2)SC1=S (stereo not drawn)	0.45 µM	1 µg/mL (≈ 1.72 µM)	4 µg/mL (≈ 6.86 µM)	2 µg/mL (≈ 3.43 µM)	2 µg/mL (≈ 3.43 µM)	2 µg/mL (≈ 3.43 µM)	> 64 µg/mL	> 64 µg/mL	2 µg/mL (≈ 3.43 µM)	2 µg/mL (≈ 3.43 µM)	2 µg/mL (≈ 3.43 µM)	2 µg/mL (≈ 3.43 µM)						IC50 [20]: 1.12 µM; IC50 [21]: 0.38 µM; IC50 [22]: 1.52 µM; IC50 [23]: 4.26 µM
O=C(O)C(Cc1c[nH]c2ccccc12)N1C(=O)/C(=C/c2ccc3cc(OCc4ccc(Cl)cc4)ccc3c2)SC1=S (stereo not drawn)	0.72 µM	2 µg/mL (≈ 3.34 µM)			2 µg/mL (≈ 3.34 µM)	2 µg/mL (≈ 3.34 µM)	> 64 µg/mL	> 64 µg/mL	2 µg/mL (≈ 3.34 µM)	2 µg/mL (≈ 3.34 µM)	2 µg/mL (≈ 3.34 µM)	4 µg/mL (≈ 6.68 µM)		4	4	64	64	
COc1cc(/C=C2\SC(=S)N(C(Cc3c[nH]c4ccccc34)C(=O)O)C2=O)ccc1OCc1ccc(Cl)cc1Cl (stereo not drawn)	0.7 µM	2 µg/mL (≈ 3.26 µM)	2 µg/mL (≈ 3.26 µM)	2 µg/mL (≈ 3.26 µM)	2 µg/mL (≈ 3.26 µM)	2 µg/mL (≈ 3.26 µM)	> 64 µg/mL	> 64 µg/mL	2 µg/mL (≈ 3.26 µM)	2 µg/mL (≈ 3.26 µM)	2 µg/mL (≈ 3.26 µM)	2 µg/mL (≈ 3.26 µM)		4	4	64	64	
